# In ChEMBL document CHEMBL3046428, “Isolation, characterization and antifungal activity of major constituents of the Himalayan lichen Parmelia reticulata Tayl” (2011):
# Legend:
# Type in all cases: functional
# [1] = system: Globisporangium debaryanum; test: Antifungal activity against Pythium debaryanum assessed as growth inhibition by poisoned food technique; conditions: read-out: ED50 (the source's name)
# Outline: (§1)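 ED50 from poisoned-food growth inhibition on PDA at 250, 125 and 62.5 μg/mL in medium, with an acetone control. Plates were inoculated with a 5 mm mycelial disc, incubated at 28 °C, and colony diameter was measured in quadruplicate. Percent inhibition was corrected by Abbott's formula, using a correction factor from the 9 cm dish diameter, and ED50 (μg/mL) was derived by probit analysis.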
# [2] = system: Globisporangium debaryanum; test: Antifungal activity against Pythium debaryanum assessed as growth inhibition at 62.5 ug/ml by poisoned food technique
# Outline: (§2)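 Poisoned-food assay on PDA. Test material was diluted in acetone and mixed into molten medium at final 250, 125 or 62.5 μg/mL, with 1 mL acetone as control. Plates received a 5 mm mycelial disc from the front of a 2-week-old colony and were incubated at 28 °C until control growth was nearly complete. Colony diameter was measured, giving %I = (C−T)/C×100. Mean ± SD of four replicates.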
# [3] = system: Globisporangium debaryanum; test: Antifungal activity against Pythium debaryanum assessed as growth inhibition at 125 ug/ml by poisoned food technique; outline: as §2
# [4] = system: Globisporangium debaryanum; test: Antifungal activity against Pythium debaryanum assessed as growth inhibition at 250 ug/ml by poisoned food technique; outline: as §2
# Pythium aphanidermatum [5] = test: Antifungal activity against Pythium aphanidermatum assessed as growth inhibition by poisoned food technique; conditions: read-out: ED50 (the source's name); outline: as §1
# Pythium aphanidermatum [6] = test: Antifungal activity against Pythium aphanidermatum assessed as growth inhibition at 62.5 ug/ml by poisoned food technique; outline: as §2
# Pythium aphanidermatum [7] = test: Antifungal activity against Pythium aphanidermatum assessed as growth inhibition at 125 ug/ml by poisoned food technique; outline: as §2
# Pythium aphanidermatum [8] = test: Antifungal activity against Pythium aphanidermatum assessed as growth inhibition at 250 ug/ml by poisoned food technique; outline: as §2
# Fusarium udum [9] = test: Antifungal activity against Fusarium udum assessed as growth inhibition by poisoned food technique; conditions: read-out: ED50 (the source's name); outline: as §1
# Fusarium udum [10] = test: Antifungal activity against Fusarium udum assessed as growth inhibition at 62.5 ug/ml by poisoned food technique; outline: as §2
# Fusarium udum [11] = test: Antifungal activity against Fusarium udum assessed as growth inhibition at 125 ug/ml by poisoned food technique; outline: as §2
# Fusarium udum [12] = test: Antifungal activity against Fusarium udum assessed as growth inhibition at 250 ug/ml by poisoned food technique; outline: as §2
# Macrophomina phaseolina [13] = test: Antifungal activity against Rhizoctonia bataticola assessed as growth inhibition by poisoned food technique; conditions: read-out: ED50 (the source's name); outline: as §1
# Macrophomina phaseolina [14] = test: Antifungal activity against Rhizoctonia bataticola assessed as growth inhibition at 62.5 ug/ml by poisoned food technique; outline: as §2
# Macrophomina phaseolina [15] = test: Antifungal activity against Rhizoctonia bataticola assessed as growth inhibition at 125 ug/ml by poisoned food technique; outline: as §2
# Macrophomina phaseolina [16] = test: Antifungal activity against Rhizoctonia bataticola assessed as growth inhibition at 250 ug/ml by poisoned food technique; outline: as §2
# Rhizoctonia solani [17] = test: Antifungal activity against Rhizoctonia solani assessed as growth inhibition by poisoned food technique; conditions: read-out: ED50 (the source's name); outline: as §1
# Rhizoctonia solani [18] = test: Antifungal activity against Rhizoctonia solani assessed as growth inhibition at 62.5 ug/ml by poisoned food technique; outline: as §2
# Rhizoctonia solani [19] = test: Antifungal activity against Rhizoctonia solani assessed as growth inhibition at 125 ug/ml by poisoned food technique; outline: as §2
# Rhizoctonia solani [20] = test: Antifungal activity against Rhizoctonia solani assessed as growth inhibition at 250 ug/ml by poisoned food technique; outline: as §2
# Athelia rolfsii [21] = test: Antifungal activity against Athelia rolfsii assessed as growth inhibition by poisoned food technique; conditions: Agroathelia rolfsii; read-out: ED50 (the source's name); outline: as §1
# Athelia rolfsii [22] = test: Antifungal activity against Athelia rolfsii assessed as growth inhibition at 62.5 ug/ml by poisoned food technique; conditions: Agroathelia rolfsii; outline: as §2
# Athelia rolfsii [23] = test: Antifungal activity against Athelia rolfsii assessed as growth inhibition at 125 ug/ml by poisoned food technique; conditions: Agroathelia rolfsii; outline: as §2
# Athelia rolfsii [24] = test: Antifungal activity against Athelia rolfsii assessed as growth inhibition at 250 ug/ml by poisoned food technique; conditions: Agroathelia rolfsii; outline: as §2
smiles,measurement,setting,value
COC(=O)c1c(C)cc(OC(=O)c2c(C)cc(O)c(C=O)c2O)c(C)c1O [ATRANORIN],EC50,[1],44.8 µg/mL
same,inhibition at 62.5 µg/mL,[2],56.3%
same,inhibition at 125 µg/mL,[3],78%
same,inhibition at 250 µg/mL,[4],89.7%
same,EC50,Pythium aphanidermatum [5],105 µg/mL
same,inhibition at 62.5 µg/mL,Pythium aphanidermatum [6],22%
same,inhibition at 125 µg/mL,Pythium aphanidermatum [7],43%
same,inhibition at 250 µg/mL,Pythium aphanidermatum [8],60.3%
same,EC50,Fusarium udum [9],50.3 µg/mL
same,inhibition at 62.5 µg/mL,Fusarium udum [10],50%
same,inhibition at 125 µg/mL,Fusarium udum [11],81.3%
same,inhibition at 250 µg/mL,Fusarium udum [12],90%
same,EC50,Macrophomina phaseolina [13],58.8 µg/mL
same,inhibition at 62.5 µg/mL,Macrophomina phaseolina [14],44.3%
same,inhibition at 125 µg/mL,Macrophomina phaseolina [15],67.7%
same,inhibition at 250 µg/mL,Macrophomina phaseolina [16],80%
same,EC50,Rhizoctonia solani [17],64.6 µg/mL
same,inhibition at 62.5 µg/mL,Rhizoctonia solani [18],40%
same,inhibition at 125 µg/mL,Rhizoctonia solani [19],62%
same,inhibition at 250 µg/mL,Rhizoctonia solani [20],81.3%
same,EC50,Athelia rolfsii [21],39.7 µg/mL
same,inhibition at 62.5 µg/mL,Athelia rolfsii [22],67.3%
same,inhibition at 125 µg/mL,Athelia rolfsii [23],89.7%
same,inhibition at 250 µg/mL,Athelia rolfsii [24],100%
Cc1cc(O)c(C=O)c2c1C(=O)Oc1c(CO)c(O)c3c(c1O2)C(O)OC3=O (stereo not given) [SLAZINIC ACID],EC50,[1],151 µg/mL
same,inhibition at 62.5 µg/mL,[2],11.9%
same,inhibition at 125 µg/mL,[3],28.1%
same,inhibition at 250 µg/mL,[4],43.5%
same,EC50,Pythium aphanidermatum [5],121 µg/mL
same,inhibition at 62.5 µg/mL,Pythium aphanidermatum [6],11.1%
same,inhibition at 125 µg/mL,Pythium aphanidermatum [7],25.5%
same,inhibition at 250 µg/mL,Pythium aphanidermatum [8],61%
same,EC50,Fusarium udum [9],88.2 µg/mL
same,inhibition at 62.5 µg/mL,Fusarium udum [10],31%
same,inhibition at 125 µg/mL,Fusarium udum [11],50.1%
same,inhibition at 250 µg/mL,Fusarium udum [12],67%
same,EC50,Macrophomina phaseolina [13],161 µg/mL
same,inhibition at 62.5 µg/mL,Macrophomina phaseolina [14],9%
same,inhibition at 125 µg/mL,Macrophomina phaseolina [15],26.8%
same,inhibition at 250 µg/mL,Macrophomina phaseolina [16],41.2%
same,EC50,Rhizoctonia solani [17],179 µg/mL
same,inhibition at 62.5 µg/mL,Rhizoctonia solani [18],22.1%
same,inhibition at 125 µg/mL,Rhizoctonia solani [19],30.2%
same,inhibition at 250 µg/mL,Rhizoctonia solani [20],45.2%
same,EC50,Athelia rolfsii [21],164 µg/mL
same,inhibition at 62.5 µg/mL,Athelia rolfsii [22],5.93%
same,inhibition at 125 µg/mL,Athelia rolfsii [23],21%
same,inhibition at 250 µg/mL,Athelia rolfsii [24],38.2%
COc1cc(C)c2c(=O)c3c(O)cc(OC)cc3oc2c1 [LICHEXANTHONE],EC50,[1],149 µg/mL
same,inhibition at 62.5 µg/mL,[2],9.03%
same,inhibition at 125 µg/mL,[3],28.4%
same,inhibition at 250 µg/mL,[4],42%
same,EC50,Pythium aphanidermatum [5],174 µg/mL
same,inhibition at 62.5 µg/mL,Pythium aphanidermatum [6],13%
same,inhibition at 125 µg/mL,Pythium aphanidermatum [7],23.4%
same,inhibition at 250 µg/mL,Pythium aphanidermatum [8],42.7%
same,EC50,Fusarium udum [9],151 µg/mL
same,inhibition at 62.5 µg/mL,Fusarium udum [10],20.3%
same,inhibition at 125 µg/mL,Fusarium udum [11],24.5%
same,inhibition at 250 µg/mL,Fusarium udum [12],53.3%
same,EC50,Macrophomina phaseolina [13],134 µg/mL
same,inhibition at 62.5 µg/mL,Macrophomina phaseolina [14],11.4%
same,inhibition at 125 µg/mL,Macrophomina phaseolina [15],30.3%
same,inhibition at 250 µg/mL,Macrophomina phaseolina [16],50%
same,EC50,Rhizoctonia solani [17],202 µg/mL
same,inhibition at 62.5 µg/mL,Rhizoctonia solani [18],19.6%
same,inhibition at 125 µg/mL,Rhizoctonia solani [19],29.4%
same,inhibition at 250 µg/mL,Rhizoctonia solani [20],41%
same,EC50,Athelia rolfsii [21],273 µg/mL
same,inhibition at 62.5 µg/mL,Athelia rolfsii [22],16.7%
same,inhibition at 125 µg/mL,Athelia rolfsii [23],23.2%
same,inhibition at 250 µg/mL,Athelia rolfsii [24],37.3%
CC(=O)C1=C(O)C=C2Oc3c(C)c(O)c(C(C)=O)c(O)c3C2(C)C1=O (racemic) [(+/-)-ISOUSNIC ACID],EC50,[1],71 µg/mL
same,inhibition at 62.5 µg/mL,[2],35.1%
same,inhibition at 125 µg/mL,[3],66.2%
same,inhibition at 250 µg/mL,[4],72.1%
same,EC50,Pythium aphanidermatum [5],62.3 µg/mL
same,inhibition at 62.5 µg/mL,Pythium aphanidermatum [6],46.1%
same,inhibition at 125 µg/mL,Pythium aphanidermatum [7],53.2%
same,inhibition at 250 µg/mL,Pythium aphanidermatum [8],75.4%
same,EC50,Fusarium udum [9],70.9 µg/mL
same,inhibition at 62.5 µg/mL,Fusarium udum [10],33.4%
same,inhibition at 125 µg/mL,Fusarium udum [11],63.3%
same,inhibition at 250 µg/mL,Fusarium udum [12],81%
same,EC50,Macrophomina phaseolina [13],70.4 µg/mL
same,inhibition at 62.5 µg/mL,Macrophomina phaseolina [14],29.3%
same,inhibition at 125 µg/mL,Macrophomina phaseolina [15],69.1%
same,inhibition at 250 µg/mL,Macrophomina phaseolina [16],87.2%
same,EC50,Rhizoctonia solani [17],64.6 µg/mL
same,inhibition at 62.5 µg/mL,Rhizoctonia solani [18],35.2%
same,inhibition at 125 µg/mL,Rhizoctonia solani [19],73.1%
same,inhibition at 250 µg/mL,Rhizoctonia solani [20],86.4%
same,EC50,Athelia rolfsii [21],69.6 µg/mL
same,inhibition at 62.5 µg/mL,Athelia rolfsii [22],32.8%
same,inhibition at 125 µg/mL,Athelia rolfsii [23],66.1%
same,inhibition at 250 µg/mL,Athelia rolfsii [24],84%
"CCOC(=O)c1c(C)cc(O)cc1O [ORSELLINIC ACID, ETHYL ESTER]",EC50,[1],72.5 µg/mL
same,inhibition at 62.5 µg/mL,[2],28.3%
same,inhibition at 125 µg/mL,[3],61.2%
same,inhibition at 250 µg/mL,[4],91.4%
same,EC50,Pythium aphanidermatum [5],86.9 µg/mL
same,inhibition at 62.5 µg/mL,Pythium aphanidermatum [6],18.5%
same,inhibition at 125 µg/mL,Pythium aphanidermatum [7],50.4%
same,inhibition at 250 µg/mL,Pythium aphanidermatum [8],83.3%
same,EC50,Fusarium udum [9],98.2 µg/mL
same,inhibition at 62.5 µg/mL,Fusarium udum [10],17.3%
same,inhibition at 125 µg/mL,Fusarium udum [11],32.5%
same,inhibition at 250 µg/mL,Fusarium udum [12],79.4%
same,EC50,Macrophomina phaseolina [13],114 µg/mL
same,inhibition at 62.5 µg/mL,Macrophomina phaseolina [14],16.4%
same,inhibition at 125 µg/mL,Macrophomina phaseolina [15],28%
same,inhibition at 250 µg/mL,Macrophomina phaseolina [16],67.2%
same,EC50,Rhizoctonia solani [17],58.3 µg/mL
same,inhibition at 62.5 µg/mL,Rhizoctonia solani [18],44.4%
same,inhibition at 125 µg/mL,Rhizoctonia solani [19],68.1%
same,inhibition at 250 µg/mL,Rhizoctonia solani [20],90.4%
same,EC50,Athelia rolfsii [21],82.7 µg/mL
same,inhibition at 62.5 µg/mL,Athelia rolfsii [22],28.3%
same,inhibition at 125 µg/mL,Athelia rolfsii [23],50.5%
same,inhibition at 250 µg/mL,Athelia rolfsii [24],78%
